Measured values: ChEMBL document CHEMBL1153572, “Synthesis and antinociceptive activity of capsinoid derivatives” (Eur J Med Chem, 2009)

Legend:
[1] = test system: Mus musculus; experiment: Antinociceptive activity against acetic acid-induced writhing in sc dosed KM mouse for 30 mins; type: functional; details: 0.5 h
Procedure, shortened: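 Mice, half male and half female, 8 per group, in cages at 23 ± 2 °C, 40–60% humidity and a 12 h light/dark cycle. Compounds were dissolved in 10% Tween-80 (aq) as twofold serial dilutions and given sc as a single 0.2 mL dose, with vehicle control. After 20 min, 0.2 mL of 0.7% acetic acid was given ip. Writhes were counted for 30 min. ED50 reported with 95% C.L.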

[2] = species on record: Mus musculus; experiment: Toxicity in KM mouse assessed as number of protective movements for 30 mins by wiping test; type: organism-based; details: in vivo, 0.5 h
Procedure, shortened: (§1)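 Eye-drop test. Twofold dilutions were dropped into the right eye, with vehicle in the left eye as control. Protective movements (scratching, wiping the eye with the foreleg) were counted for 30 min. Six animals per concentration, half male and half female. A dose–response curve was built from group means, and MPP was taken as the concentration giving 32 scratches.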

[3] = test system: Mus musculus; experiment: Antinociceptive activity against acetic acid-induced writhing in sc dosed KM mouse for 30 mins relative to indomethacin; type: functional
Procedure, shortened: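 Writhing ED50 from sc dosing (8 mice per group, 10% Tween-80 vehicle, 0.7% acetic acid ip 20 min after dosing, writhes counted for 30 min) expressed as a potency ratio relative to indomethacin run in parallel.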

[4] = species on record: Mus musculus; experiment: Toxicity in KM mouse assessed as moderate pain producing potency for 30 mins by wiping test; type: organism-based; details: in vivo, 0.5 h; procedure, shortened: as §1
[5] = species on record: Mus musculus; experiment: Toxicity in KM mouse assessed as relative pungent potency for 30 mins by wiping test relative to capsaicin; type: organism-based; details: in vivo, 0.5 h
Procedure, shortened: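 RPP was derived from MPP values read off the eye-drop dose–response curve (movements counted for 30 min, 6 animals per concentration). It was scaled to the pain-producing potency of capsaicin, set as 1000.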

| SMILES | ED50 [1] [mg/kg] | Activity [2] | Ratio [3] | Activity [4] | Activity [5] |
| --- | --- | --- | --- | --- | --- |
| CCCCCCCCCC(=O)OCc1ccc(OCCCCCC)c(OC)c1 | 1.84 | 11 | 5.89 | Non-toxic | Non-toxic |
| CCCCCCCCCC(=O)OCc1ccc(OCCCC)c(OC)c1 | 3.16 | 8 | 3.19 | Non-toxic | Non-toxic |
| CCCCCCCCCC(=O)OCc1ccc(OCC)c(OC)c1 | 3.92 | 4 | 2.57 | Non-toxic | Non-toxic |
| COc1cc(CNC(=O)CCCC/C=C/C(C)C)ccc1O [CAPSAICIN] |  |  |  | 0.099 mg/mL |  |
| COc1ccc2c(c1)c(CC(=O)O)c(C)n2C(=O)c1ccc(Cl)cc1 [INDOMETHACIN] |  |  | 1 |  |  |
| CCCCCCCC(=O)OCc1ccc(O)c(OC)c1 [VANILLYL CAPRYLATE] | 12.6 | 28 | 0.8 | Non-toxic | Non-toxic |
| CCCCCCCCCC(=O)OCc1ccc(O)c(OC)c1 [VANILLYL DECANOATE] | 15.6 | 25 | 0.65 | Non-toxic | Non-toxic |
| CCCCCCCCCCCC(=O)OCc1ccc(O)c(OC)c1 [VANILLYL LAURATE] | 19.4 | 22 | 0.52 | Non-toxic | Non-toxic |
